Results on 1 compound are retold here after ChEMBL document CHEMBL5712910, “Histone methyltransferases EHMT1 and EHMT2 (GLP/G9A) maintain PARP inhibitor resistance in high-grade serous ovarian carcinoma” (Clin Epigenetics, 2019).

In experiment [1] the test system is Olaparib-resistant PEO1. The experiment can be described thus: Antitumor activity against human Olaparib-resistant PEO1 cells assessed as H3K9me2 protein level for 72 hrs by immunoblot analysis. It is filed as functional, cell-based. In a few lines: (§1)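 PEO1-OR cells treated 72 h with DMSO or UNC0642 at two-fold dilutions from 2 μM to 125 nM. Histone extracts immunoblotted for H3K9me2, with H3K27me3 as a specificity check; densitometry normalized to total H3. For immunofluorescence, cells were fixed on coverslips in 4% paraformaldehyde and permeabilized with 0.2% Triton X-100, with DAPI counterstain.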
In general terms: Immunoblotting shows a protein as a band on a membrane.

Experiment [2] relates to Olaparib-resistant PEO1. Put plainly: Antitumor activity against human Olaparib-resistant PEO1 cells assessed as H3K9me2 protein level at 500 nM for 72 hrs by immunofluorescence analysis. It is filed as functional, cell-based. The method in brief:
as §1

In experiment [3] the test system is Olaparib-resistant PEO1. Put plainly: Induction of cell cycle arrest in human Olaparib-resistant PEO1 cells assessed as accumulation of cells in G2 phase pretreated for 72 hrs by UNC0642 follwed by compound addition at 1 uM incubated for 72 hrs by propidium iodide staining based flow cytometry analysis (reference value: 23.2 %). It is filed as functional. For orientation: Flow cytometry measures light scatter and fluorescence of single cells or particles in a stream.

The subject of experiment [4] is Olaparib-resistant PEO1. Put plainly: Induction of cell cycle arrest in human Olaparib-resistant PEO1 cells assessed as accumulation of cells in S phase pretreated for 72 hrs by UNC0642 follwed by compound addition at 1 uM incubated for 72 hrs by propidium iodide staining based flow cytometry analysis (reference value: 21.9%). It is filed as functional.
The subject of experiment [5] is Olaparib-resistant PEO1. The experiment can be described thus: Induction of cell cycle arrest in human Olaparib-resistant PEO1 cells assessed as accumulation of cells in G1 phase pretreated for 72 hrs by UNC0642 follwed by compound addition at 1 uM incubated for 72 hrs by propidium iodide staining based flow cytometry analysis (reference value: 52.9%). It is filed as functional.

For experiment [6], the system named is Olaparib-resistant PEO1. Put plainly: Inhibition of EHMT1/2 in human Olaparib-resistant PEO1 cells assessed as reduction in Cyclin A protein level at 1 uM for 72 hrs by immunoblot analysis. It is filed as functional, cell-based. In a few lines: (§2)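 PEO1-OR cells were treated with olaparib and/or UNC0642 as for the cell-cycle experiment. Total RIPA lysates were immunoblotted for cell-cycle proteins, and band intensity was normalized to actin, relative to the non-pretreated control.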

The subject of experiment [7] is Olaparib-resistant PEO1. The experiment can be described thus: Inhibition of EHMT1/2 in human Olaparib-resistant PEO1 cells assessed as reduction in Cyclin B1 protein level at 1 uM for 72 hrs by immunoblot analysis. It is filed as functional, cell-based. The method in brief: as §2
For experiment [8], the system named is Olaparib-resistant PEO1. Put plainly: Inhibition of EHMT1/2 in human Olaparib-resistant PEO1 cells assessed as reduction in total CDC25C protein level at 1 uM for 72 hrs by immunoblot analysis. It is filed as functional, cell-based. The method in brief:
as §2

The target of experiment [9] is T1, Histone-lysine N-methyltransferase EHMT1 (Homo sapiens) (UniProt Q9H9B1).
T1 sequence (whole entry): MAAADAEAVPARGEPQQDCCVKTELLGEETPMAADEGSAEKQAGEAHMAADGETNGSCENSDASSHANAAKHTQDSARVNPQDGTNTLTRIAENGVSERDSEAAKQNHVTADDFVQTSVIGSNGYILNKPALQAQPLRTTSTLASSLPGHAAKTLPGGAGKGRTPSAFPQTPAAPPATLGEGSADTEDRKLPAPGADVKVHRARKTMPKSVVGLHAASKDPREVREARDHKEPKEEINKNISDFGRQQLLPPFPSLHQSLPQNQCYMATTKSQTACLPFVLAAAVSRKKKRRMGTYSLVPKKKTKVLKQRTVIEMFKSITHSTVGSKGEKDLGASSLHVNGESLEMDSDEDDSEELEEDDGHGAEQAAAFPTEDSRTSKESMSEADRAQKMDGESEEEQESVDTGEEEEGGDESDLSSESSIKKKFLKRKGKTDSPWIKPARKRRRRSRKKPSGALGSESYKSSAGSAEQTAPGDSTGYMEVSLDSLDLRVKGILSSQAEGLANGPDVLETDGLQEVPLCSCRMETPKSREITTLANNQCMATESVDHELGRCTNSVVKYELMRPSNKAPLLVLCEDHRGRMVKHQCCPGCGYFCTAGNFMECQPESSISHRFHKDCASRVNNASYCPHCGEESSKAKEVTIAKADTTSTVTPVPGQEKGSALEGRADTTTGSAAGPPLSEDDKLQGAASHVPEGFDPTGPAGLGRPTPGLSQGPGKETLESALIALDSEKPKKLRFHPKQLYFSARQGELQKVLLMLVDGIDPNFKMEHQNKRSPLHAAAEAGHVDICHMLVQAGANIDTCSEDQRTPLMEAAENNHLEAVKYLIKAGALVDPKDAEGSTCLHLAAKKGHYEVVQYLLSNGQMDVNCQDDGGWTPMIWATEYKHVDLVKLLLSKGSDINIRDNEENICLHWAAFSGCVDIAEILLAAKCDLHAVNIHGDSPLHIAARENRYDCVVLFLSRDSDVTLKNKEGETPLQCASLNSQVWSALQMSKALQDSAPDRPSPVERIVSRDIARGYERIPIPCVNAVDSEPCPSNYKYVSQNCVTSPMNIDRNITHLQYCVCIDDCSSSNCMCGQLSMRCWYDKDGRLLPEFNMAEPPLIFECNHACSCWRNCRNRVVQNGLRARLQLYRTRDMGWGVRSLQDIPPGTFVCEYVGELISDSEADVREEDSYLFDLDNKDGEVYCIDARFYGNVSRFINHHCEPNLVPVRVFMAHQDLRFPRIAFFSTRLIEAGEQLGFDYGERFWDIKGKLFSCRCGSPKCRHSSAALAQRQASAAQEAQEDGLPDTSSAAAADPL
The experiment can be described thus: Inhibition of EHMT1 in human Olaparib-resistant PEO1 cells assessed as reduction in CDC25C phosphorylation at 1 uM for 72 hrs by immunoblot analysis. It is filed as cell-based. In a few lines:
as §2

Experiment [10] concerns Olaparib-resistant PEO1. Put plainly: Induction of cell cycle arrest in human Olaparib-resistant PEO1 cells assessed as accumulation of cells in G2 phase pretreated for 72 hrs by vehicle follwed by compound addition at 1 uM incubated for 72 hrs by propidium iodide staining based flow cytometry analysis (reference value: 20.7%). It is filed as functional.
For experiment [11], the system named is Olaparib-resistant PEO1. Put plainly: Induction of cell cycle arrest in human Olaparib-resistant PEO1 cells assessed as accumulation of cells in S phase pretreated for 72 hrs by vehicle follwed by compound addition at 1 uM incubated for 72 hrs by propidium iodide staining based flow cytometry analysis (reference value: 21.5%). It is filed as functional.
The subject of experiment [12] is Olaparib-resistant PEO1. The experiment can be described thus: Induction of cell cycle arrest in human Olaparib-resistant PEO1 cells assessed as accumulation of cells in G1 phase pretreated for 72 hrs by vehicle follwed by compound addition at 1 uM incubated for 72 hrs by propidium iodide staining based flow cytometry analysis (reference value: 54.7%). It is filed as functional.

The source made the active and inactive calls. The rule behind the calls is not given here.

With `COc1cc2c(NC3CCN(C(C)C)CC3)nc(N3CCC(F)(F)CC3)nc2cc1OCCCN1CCCC1`, the result in the experiment with Olaparib-resistant PEO1 [1], in the experiment with Olaparib-resistant PEO1 [2], in the experiment with Olaparib-resistant PEO1 [6], in the experiment with Olaparib-resistant PEO1 [7] and in the experiment with Olaparib-resistant PEO1 [8] was Active. In addition, the Activity was 22.5% in the experiment on Olaparib-resistant PEO1 [3]; 23.4% in the experiment with Olaparib-resistant PEO1 [4]; 51.7% in the experiment on Olaparib-resistant PEO1 [5]; 21.5% in the experiment on Olaparib-resistant PEO1 [10]; 22.8% in the experiment on Olaparib-resistant PEO1 [11]; 53.3% in the experiment with Olaparib-resistant PEO1 [12]. In addition, in experiment [9], the inhibition entry was “Active”.
